NRP1-CendR mod – modulators of CendR peptide binding to human neuropilin-1. O14786. FAM-RPARPAR peptide binding to NRP-1, fluorescence polarization. inhibition, % at 25 µM. hit rate 0.85% among 360,000;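 active = inhibition or corrected inhibition above about 18%, plus a signal ratio from 0.5 to 1.5, limit read from the data, passing the limit was not always enough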
SENP1 FRET inh – SENP1 (human) catalytic domain inhibition | inhibition, % at 10 µM | AID 624204 | Q9P0U3 | recombinant SENP1 catalytic domain, CyPet-SUMO1-YPet FRET cleavage | hit rate 0.21% among 360,000;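 active = inhibition at least 30% at 10 µM, raw YFP signal under a set limit, fluorescence ratio 0.5 to 1.5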;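 note: 0% = enzyme with DMSO and 100% = no enzyme wells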
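Compound: 10 µM single point, 0.5% DMSO; Test system: hSENP1 catalytic domain, recombinant; Timing: 50 min reaction at room temperature; Technique: FRET, CFP and YFP emission; Control set: no-enzyme wells low, DMSO-plus-enzyme wells high control.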
SENP8 block-1 – inhibitors of human SENP8 protease. Q96LD8. purified SENP8, Z-RLRGG-aminoluciferin cleavage, luminescence. inhibition, % at 10 µM. hit rate 1.2% among 330,000. AID 2540; in the data active = inhibition above about 50%
Target sequence (Q96LD8 whole entry, looked up): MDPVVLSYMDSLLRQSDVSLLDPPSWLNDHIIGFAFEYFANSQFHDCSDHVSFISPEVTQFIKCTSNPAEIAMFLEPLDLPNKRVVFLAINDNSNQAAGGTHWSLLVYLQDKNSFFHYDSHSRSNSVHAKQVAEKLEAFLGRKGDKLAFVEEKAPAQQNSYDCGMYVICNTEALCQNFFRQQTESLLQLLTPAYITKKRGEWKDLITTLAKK
SENP6 inh – blocks the human protease SENP6. Recombinant SENP6 catalytic domain, aminoluciferin luminescence. inhibition, % at 10 µM. hit rate 1.8% among 330,000. AID 2599;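 active = inhibition above about 50% at the single tested dose, limit read from the data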;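 note: plate controls were DMSO wells with enzyme for no effect and DMSO wells lacking enzyme for full effect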
SENP7 block – blocks the human protease SENP7; recombinant SENP7, Z-RLRGG-aminoluciferin luminescence, 40 min; Q9BQF6; hit rate 1.5% among 330,000; inhibition, % at 5 µM; AID 434973;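 active = inhibition above about 50% at the single test dose, limit read from the data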;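 note: plate controls were DMSO with enzyme for no effect and no enzyme buffer wells for full effect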
Target sequence (Q9BQF6 706-1050 limits assumed): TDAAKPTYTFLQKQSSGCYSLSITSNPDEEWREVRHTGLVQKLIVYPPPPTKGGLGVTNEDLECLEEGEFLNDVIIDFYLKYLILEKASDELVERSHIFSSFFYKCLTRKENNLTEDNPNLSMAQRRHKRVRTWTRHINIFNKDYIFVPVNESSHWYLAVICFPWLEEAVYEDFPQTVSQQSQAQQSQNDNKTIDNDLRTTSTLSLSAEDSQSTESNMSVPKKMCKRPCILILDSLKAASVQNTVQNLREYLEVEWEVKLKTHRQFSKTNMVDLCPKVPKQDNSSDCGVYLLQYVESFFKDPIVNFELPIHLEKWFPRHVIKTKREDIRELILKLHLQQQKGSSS
SENP8 block-2 – SENP8 (human) protease inhibition; inhibition, % at 20 µM; Q96LD8; hit rate 0.64% among 360,000; recombinant SENP8, Nedd8 substrate fluorescence; in the data active = inhibition mostly above about 40%, no sharp cut-off; inactive = mostly below about 27%
SENP8 conf – confirmation of human SENP8 protease inhibitors | shares compounds with SENP8 block-2 | purified SENP8, Nedd8-AMC/pro-Nedd8 cleavage fluorescence, 30 min | inhibition, % at 25 µM | hit rate 15% among 1,400 | AID 624319; in the data active = inhibition mostly above about 39%, no sharp cut-off; inactive = mostly below about 34%
* hit, by the source's call; . = no result given; ! = not active in a repeat. Only some compounds are listed: those with a hit (about 3.3% of all), similar ones and a draw of the others.

SMILES	NRP1-CendR mod	SENP1 FRET inh	SENP8 block-1	SENP6 inh	SENP7 block	SENP8 block-2	SENP8 conf
Cc1ccc(C(=O)COc2ccccc2-c2ccccc2)cc1	2	2	5	7	6	45*	13
Cc1cc(C(=O)N/N=C/c2ccc([N+](=O)[O-])o2)c(C)o1	19	-5	-4	1	-6	42*	37
O=C(Nc1ccc2c(c1)ncn2-c1ccccc1)c1ccco1	8	-2	-1	7	7	16	.
CCCC(=O)Nc1nc2ccc(S(N)(=O)=O)cc2s1	-9	4	1	-8	7	11	.
O=C(Nc1ccc2c(c1)OCO2)c1cc(C2CCCCN2S(=O)(=O)c2ccccc2)on1 (configuration not stated)	10	0	.	.	.	10	.
NC1(CO)COC(c2ccccc2)OC1 (configuration not stated)	4	1	.	.	.	33	.
CCC(C)NCCOc1ccc(C)cc1[N+](=O)[O-] (configuration not stated)	5	1	.	.	.	40*	22
O=C(NCc1ccc2c(c1)OCO2)C1CC(c2cccc(Br)c2)=NO1 (configuration not stated)	-6	-2	-8	-21	-4	40*	11
CC(=O)Nc1nc(COc2ccccc2)cs1	0	1	-3	-5	2	10	.
Cc1ccc(/C=C/C(=O)c2ccc(O)cc2)cc1	-43	1	63*	86*	59*	42*	1
COc1ccc2c3c1OC1CC(O)C=CC31CCN(C)C2 (configuration not stated)	-8	0	-8	-6	-4	42*!	8
CCN(CC)S(=O)(=O)c1ccc(N2CCN(c3cccc(OC)c3)CC2)c([N+](=O)[O-])c1	-2	2	-1	-6	8	43*	-3
N#Cc1ccccc1C[C@H](N)C(=O)NC[C@H]1O[C@@H](n2ccc(N)nc2=O)[C@H](O)[C@@H]1O	-7	7	.	.	.	24	.
O=[N+]([O-])c1ccccc1N=Nc1ccc(O)cc1	-2	2	15	33	2	34	.
CC(C)(C)c1cc(=O)n(-c2ccccc2)[nH]1	4	1	.	.	.	87*	27
Cc1ccc(-n2[nH]c(C)c(/C=N/Nc3ccc([N+](=O)[O-])cc3[N+](=O)[O-])c2=O)cc1C	41*	3	9	-1	5	40*	29
C/C(=N\Nc1ccc(S(N)(=O)=O)cc1[N+](=O)[O-])c1ccco1	5	5	-8	0	-4	48*	12
C=Cn1ccnc1CC(O)c1ccc(OC)cc1 (configuration not stated)	-1	0	-8	-17	8	44*	-6
COc1ccc(/C=N/NS(=O)(=O)c2ccccc2)cc1OC(=O)c1ccc(C)cc1	-16	1	-4	-3	-3	41*	28
CC1(C)CC(=O)C(C=Nc2ccc3[nH]ncc3c2)=C(O)C1	3	-3	-4	3	5	-104	.
Cc1cc2nc(NC(=O)C3(C)CCN(C)C3)[nH]c2cc1C (configuration not stated)	-7	1	.	.	.	16	.
O=C1CCC(C(=O)O)N1 (configuration not stated)	-22	2	3	-16	-2	52*	17
Cc1cc(=O)oc(C)c1C(=O)Nc1cccc2ccccc12	0	3	0	12	2	43*	17
CC(C)NC(=O)N(C)C[C@H]1Oc2ccc(NS(=O)(=O)c3ccccc3)cc2C(=O)N([C@H](C)CO)C[C@@H]1C	-5	3	3	-9	-12	12	.
COc1ccccc1NS(=O)(=O)c1cc(NC(=O)c2cccc(S(=O)(=O)N(C)C)c2)ccc1N1CCOCC1	6	4	-8	-3	5	32*	9
SMILES	NRP1-CendR mod	SENP1 FRET inh	SENP8 block-1	SENP6 inh	SENP7 block	SENP8 block-2	SENP8 conf
COc1cccc(C2c3[nH]c4ccccc4c3C[C@H]3C(=O)N(c4ccccc4C(=O)NCCCN4CCOCC4)C(=O)N23)c1 (some centres not stated)	8	-33	-11	2	-7	51*	13
COc1ccc(C2c3[nH]c4ccccc4c3C[C@H]3C(=O)N(c4ccccc4C(=O)N4CCC[C@H]4C(=O)O)C(=O)N23)cc1 (some centres not stated)	-18	-47	3	-2	-2	42*	2
Cc1cccc(C(=O)O[C@H]2[C@H](C)NS(=O)(=O)[C@H]3CC4C=C[C@]23O4)c1	-13	1	-8	2	-7	10	.
O=C(Nc1ccncc1)C1COc2ccccc2O1 (configuration not stated)	-4	-2	0	0	-6	21	.
O=c1[nH]nc(CNc2ccc(O)cc2)c2ccccc12	-4	10	-1	10	49	114*	26
COc1ccccc1Cc1c(-c2ccc(C)cc2)nc2ccc(Br)cn12	-18	12	.	.	.	-10	.
C[C@@H]1CN([C@@H](C)CO)C(=O)CCCn2nncc2CO[C@H]1CN(C)C(=O)OCc1ccccc1	-2	0	.	.	.	2	.
COc1ccc(CCN=Cc2c(C)[nH]n(-c3ccc([N+](=O)[O-])cc3)c2=O)cc1OC	5	0	5	23	4	13	.
Cc1ccc(CC(=O)Nc2ccc(Cl)cn2)cc1	7	1	3	-20	0	18	.
O=C(Nc1ccc([N+](=O)[O-])cc1)Nc1ccc(N2CCOCC2)c2nonc12	3	6	6	8	12	46*	21
COc1ccc(C(=O)NCCN2CCC(n3c(=O)[nH]c4ccccc43)CC2)cc1F	-6	0	.	.	.	25	.
O=C(Nc1c(-c2ccccc2)[nH][nH]c1=O)c1cnccn1	14	-1	.	.	.	40*	37
CC(C)CN1C(=O)CN(S(C)(=O)=O)CC1(C)C(=O)NC(C)C (configuration not stated)	4	-1	.	.	.	13	.
COc1cc(C)c(S(=O)(=O)NCc2cccs2)cc1C	-8	0	-10	-13	14	41*	11
O=c1c(-c2cc3ccccc3[nH]2)nc2ccccc2n1C(CCc1ccccc1)c1nc2ccccc2[nH]1 (configuration not stated)	12	-16	.	.	.	-430	.
Nc1ncnc2c(C3OC(CO)C(O)C3O)scc12 (configuration not stated)	15	-3	.	.	.	-496	.
N#CCc1ccc(-c2cccc3nccn23)cc1	6	2	.	.	.	-493	.
C[C@H](CO)N1C[C@H](C)[C@@H](CN(C)S(C)(=O)=O)Oc2c(NC(=O)Nc3ccccc3)cccc2C1=O	1	2	-6	-14	0	15	.
CN(C)c1ncnc2c1ncn2[C@H]1CN(Cc2ccc3c(c2)OCO3)C[C@@H](CO)O1	-12	0	.	.	.	11	.
O=C(NCC1CCCN1S(=O)(=O)c1cccs1)c1cccc(F)c1 (configuration not stated)	1	-6	-1	-9	4	5	.
O=C(NC(=S)N1CCN(C/C=C/c2ccccc2)CC1)c1c(F)cccc1F	-3	4	-1	11	8	43*	8
